Bioassay records (PubChem BioAssay)
RGS4 act: RGS4 potentiators or activators, primary screen, cell-based, HEK293 M3R inducible RGS4, calcium flux; carbachol calcium flux Fluo4; hits give low values; B-score at 10 µM; 310,000 tested, 0.92% active;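 active = B-score of the integrated calcium signal more than 4 SD below the library mean, with starting fluorescence not abnormally high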;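 note: negative B-score means reduced calcium response which marks RGS4 activation or potentiation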
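Detection: kinetic calcium fluorescence imaging with Fluo4-AM dye, 2 µM / Material: HEK293 cells with stable M3R and inducible RGS4 / Schedule: recording 10 s baseline at 1 Hz, 100 s post-agonist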
RGS4 block: RGS4 inhibitors, primary screen, cell-based, HEK293 M3R inducible RGS4, calcium flux. 310,000 tested, 0.45% active. AID 463165, 2010. Fluo-4 calcium flux; hits give high values; triggered by carbachol at its EC20. Regulator of G-protein signaling 4 (Homo sapiens), P49798. B-score at 10 µM;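 active = B-score, a plate-corrected calcium signal, over three deviations above library mean, with baseline fluorescence within five deviations of library mean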;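 note: RGS4 expression induced by doxycycline in cells with stable M3 receptor; B-score is computed from the integrated fluorescence ratio over baseline after carbachol; higher B-score means a larger calcium signal and so more RGS4 inhibition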
MrgX1 allo act: positive allosteric modulators of MrgX1, primary screen, HEK293 cells, Fluo-4 calcium flux | Mas-related G-protein coupled receptor member X1 (Homo sapiens), Q96LB2 | FDSS; hits give high values | B-score at 10 µM | 310,000 tested, 0.63% active | AID 588675, 2011;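 active = plate-corrected calcium response at least 3 library SD above typical, normal starting fluorescence, not activating the receptor alone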;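 note: compound read alongside a low EC10 to EC30 dose of BAM8-22 agonist; peak minus trough fluorescence over baseline measured at the second addition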
Target sequence (Q96LB2 whole entry, looked up): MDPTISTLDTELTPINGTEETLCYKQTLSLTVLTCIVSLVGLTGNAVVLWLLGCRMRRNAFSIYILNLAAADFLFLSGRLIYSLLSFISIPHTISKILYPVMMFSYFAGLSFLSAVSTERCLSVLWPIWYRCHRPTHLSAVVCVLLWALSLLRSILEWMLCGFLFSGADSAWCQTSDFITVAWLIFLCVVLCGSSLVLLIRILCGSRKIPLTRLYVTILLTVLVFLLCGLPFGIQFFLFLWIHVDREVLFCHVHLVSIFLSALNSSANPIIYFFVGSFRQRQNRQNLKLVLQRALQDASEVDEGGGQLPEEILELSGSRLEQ
MrgX1 antag: antagonists of human MrgX1 receptor, primary screen, HEK293 cells, Fluo-4 calcium flux; 310,000 tested, 1.3% active; AID 588676, 2011; B-score at 10 µM; BAM8-22 antagonism; hits give low values; Mas-related G-protein coupled receptor member X1 (Homo sapiens), Q96LB2;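 active = calcium-response B-score plate-corrected more than 3 library SD below zero, starting fluorescence within 5 deviations, no agonist response on first addition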;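 note: peak minus trough fluorescence over baseline after final BAM8-22 challenge near maximal dose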
MrgX1 agonist: agonists of human MrgX1 receptor, primary screen, HEK293 cells, Fluo-4 calcium flux; Fluo-4 calcium fluorescence, agonist mode; hits give high values; B-score at 10 µM; 310,000 tested, 0.44% active; AID 588627, 2011;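 active = calcium response B-score plate-corrected fluorescence ratio at least 3 library SD, with starting fluorescence B-score inside 5 SD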
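Material – MrgX1-expressing HEK293 cells · Input – 15,000 cells seeded per well · Dosing – compound as first of three additions · Times – overnight seeding, then 1 h dark dye loading · Measured by – kinetic Fluo-4 NW fluorescence of intracellular calcium · Read-out – B-scored fluorescence response ratio · Benchmarks – positive and negative control wells on each plate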
Starred values were filed as active, the others as inactive; i = inactive; · = not tested or not shown. Most compounds without a hit are left out; they make up all but 3.5% or so of the library.

SMILES	RGS4 act	RGS4 block	MrgX1 allo act	MrgX1 antag	MrgX1 agonist
CCCCNc1c(-c2cccc(-c3ccc(OC)cc3)c2)nc2ccc(C)cn12	-7.8*	i	i	i	i
COc1cc(/C=C2/C(=N)N3OC(C)=CC3=NC2=O)ccc1OCCOc1ccc(C)cc1	i	i	i	-4.94*	i
CCC(C)(C)NC(=O)CN(Cc1ccc(OC)cc1)C(=O)CCC(=O)Nc1nccs1	i	i	i	i	i
CCOc1ccccc1NC(=O)C1(S(=O)(=O)c2ccc(Cl)cc2)CC1	-7.05*	i	i	i	i
CC(NC(=O)c1ccccc1)C(=O)N/N=C/c1ccccc1 (configuration not stated)	i	i	i	i	i
O=C(Nc1ccc(CN2CCCCC2)cc1)Nc1ccc(Br)cc1Cl	i	i	i	i	i
N#C/C(=C\c1ccccn1)c1nc2ccccc2s1	i	i	i	-7.25*	i
O=C(Nc1scc(-c2ccccc2)c1C(=O)O)c1ccco1	i	i	i	i	i
CC(C)CCNC(=O)CN(Cc1ccco1)C(=O)CCC(=O)Nc1nccs1	i	i	i	i	i
CCCCCCCCNC(=O)c1ccc(C)cc1	i	i	i	i	32.5*
COc1ccc(OCCSc2ncc(CO)n2C)cc1	i	i	i	i	i
FC(F)(F)c1cccc(CN2CCC(c3cc(-c4cccs4)n[nH]3)CC2)c1	i	i	i	i	i
CCOC(=O)N1CCC(NC(=O)c2ccc(CS(=O)c3cccc(Cl)c3)o2)CC1 (configuration not stated)	i	i	i	i	i
CN(C(=O)CCc1nnc(CCCCc2ccccc2)o1)C1CC(C)(C)NC(C)(C)C1	i	i	i	-5.76*	i
Cc1ccc(S(=O)(=O)N(C)C)cc1NC(=O)c1c(-c2c(F)cccc2Cl)noc1C	i	i	i	i	i
O=C(N/N=C/c1ccccc1F)c1cccc(NC(=O)c2ccccc2Cl)c1	i	i	8.44*	i	i
Cc1ccc(/C=C2/Sc3ccccc3N(CC(=O)NCCCOC(C)C)C2=O)cc1	i	i	i	-4.79*	i
Cc1ccc([N+](=O)[O-])c(NC2OC(CO)C(O)C2O)c1 (configuration not stated)	i	i	i	i	i
CCOc1cc(C(=O)N(C)CC(=O)Nc2cccc(F)c2)ccc1OCC(=O)N1CCOCC1	i	i	i	i	i
Cn1c(=O)c2c(nc(NCC3CCCC(CN)C3)n2Cc2ccc(Cl)cc2Cl)n(C)c1=O (configuration not stated)	i	i	i	i	i
CCOC(=O)C1CCN(C(=O)Nc2ccc3nc(-c4ccco4)c(-c4ccco4)nc3c2)CC1	i	i	i	-4.99*	i
O=C(O)Cc1ccc(NC(=O)C2CC=CCC2C(=O)O)cc1 (configuration not stated)	i	i	i	-8.31*	i
CCOC(=O)Cc1csc(NC(=O)c2csc(C)c2)n1	i	i	i	i	i
COC(=O)c1c(NC(=O)CC2SC(N)=NC2=O)sc2c1CCCC2 (configuration not stated)	i	i	i	i	i
CC1(c2ccc(OC(F)F)cc2)NC(=O)N(CC(=O)Nc2ccccc2)C1=O (configuration not stated)	i	i	i	i	28.7*
CCOc1cc(/C=N/NC(=O)c2ccc(CN3CCOCC3)cc2)ccc1OCc1ccccc1	-7.33*	i	i	i	i
NC(=NCCCCCCN=C(N)/N=C(\N)Nc1ccc(Cl)cc1)/N=C(\N)Nc1ccc(Cl)cc1	i	i	i	-5.7*	i
